From ChEMBL document CHEMBL3352485 (J Med Chem, 2014)
Calls of active or inactive are those of the source. No cut-off for these calls is given here. Where a SMILES comes first, the peptide text is derived from it. [ ]: non-standard residue; d: D form. Arg(Me) = CNC(=N)NCCC[C@H](N)C(=O)O; azaGly = NNC(=O)O

How the values were obtained:
[1] = Stability of the compound in aqueous solution assessed as residual ratio at pH 5 up to 1 week by HPLC analysis relative to initial level; type: physicochemical
Summary of the method: (§1)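 Peptides in aqueous solution at pH 1.2 (JP1, containing 10% acetonitrile), 3, 5 or 7 were kept in the dark at 37 °C for up to 2 weeks. Peptide remaining was quantified from HPLC peak area, with detection at 230–280 nm. The residual ratio (stability index) was expressed relative to the time-0 amount, taken as 100%.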

Rattus norvegicus [2] = experiment: Stimulation of LH release in Crl:CD(SD) rat assessed as LH AUC (0 to 4 hrs) at 0.01 to 1 nmol/kg, sc single dose relative to metastin; type: functional
[3] = Total clearance in Sprague-Dawley rat at 1 mg/kg, iv after 24 hrs by LC-MS/MS analysis; type: ADME, organism-based; set-up: dose 1 mg/kg, route intravenous; settings: in vivo
Summary of the method: (§2)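 Male Crl:CD(SD) rats (3 per group) got a single intravenous dose of 1 mg/kg. Blood was drawn at 5, 10, 15 and 30 min and at 1, 2, 4, 8 and 24 h. Plasma proteins were removed with 0.2% formic acid/methanol and acetonitrile, and the supernatant was treated with 0.4% formic acid. Peptide was quantified by LC-MS. Noncompartmental parameters were derived per rat, reported as mean ± SD (n = 3).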

KiSS-1 receptor [4] = molecular target: T1, KiSS-1 receptor (Rattus norvegicus, UniProt Q924U1); experiment: Displacement of radioligand from rat KISS1R transfected in CHO cells; type: cell-based
T1 sequence (Q924U1 whole entry): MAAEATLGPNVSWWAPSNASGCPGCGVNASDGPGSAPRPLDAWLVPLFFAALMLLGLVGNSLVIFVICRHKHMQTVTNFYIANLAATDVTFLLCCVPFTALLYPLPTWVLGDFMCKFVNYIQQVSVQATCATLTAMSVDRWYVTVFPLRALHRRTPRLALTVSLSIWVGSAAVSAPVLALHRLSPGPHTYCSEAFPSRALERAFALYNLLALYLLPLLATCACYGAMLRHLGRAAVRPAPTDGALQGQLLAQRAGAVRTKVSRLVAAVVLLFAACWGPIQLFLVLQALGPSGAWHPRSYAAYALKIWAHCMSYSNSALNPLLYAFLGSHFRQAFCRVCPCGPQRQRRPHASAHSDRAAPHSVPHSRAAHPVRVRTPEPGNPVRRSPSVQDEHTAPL

[5] = AUC (0 to 24 hrs) in Sprague-Dawley rat at 1 mg/kg, iv after 24 hrs by LC-MS/MS analysis; type: ADME, organism-based; set-up: time < 24 hr, dose 1 mg/kg, route intravenous; settings: plasma; summary of the method: as §2
[6] = Stability of the compound in aqueous solution (JP1) assessed as residual ratio at pH 1.2 up to 1 week by HPLC analysis relative to initial level; type: physicochemical; summary of the method: as §1
Rattus norvegicus [7] = species on record: Rattus norvegicus; experiment: Toxicity in rat; type: organism-based; settings: in vivo
KiSS-1 receptor [8] = molecular target: T2, KiSS-1 receptor (Homo sapiens, UniProt Q969F8); experiment: Displacement of radioligand from human KISS1R transfected in CHO cells; type: cell-based
T2 sequence (Q969F8 whole entry): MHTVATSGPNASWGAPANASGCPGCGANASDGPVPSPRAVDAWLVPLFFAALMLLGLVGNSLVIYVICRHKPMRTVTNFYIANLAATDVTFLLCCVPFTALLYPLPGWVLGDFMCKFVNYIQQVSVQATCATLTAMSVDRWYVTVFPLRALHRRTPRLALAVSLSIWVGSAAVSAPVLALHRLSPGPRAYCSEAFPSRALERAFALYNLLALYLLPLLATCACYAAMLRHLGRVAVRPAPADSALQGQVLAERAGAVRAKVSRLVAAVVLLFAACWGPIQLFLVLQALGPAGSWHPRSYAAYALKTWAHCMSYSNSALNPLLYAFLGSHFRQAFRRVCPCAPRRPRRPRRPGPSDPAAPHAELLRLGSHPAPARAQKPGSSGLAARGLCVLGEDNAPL
Summary of the method: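 Binding used membrane fractions prepared from CHO cells expressing recombinant human KISS1R.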

[9] = Stability of the compound in aqueous solution (JP1) assessed as residual ratio at pH 1.2 up to 2 weeks by HPLC analysis relative to initial level; type: physicochemical; summary of the method: as §1
[10] = Mean residence time in Sprague-Dawley rat at 1 mg/kg, iv after 24 hrs by LC-MS/MS analysis; type: ADME, organism-based; set-up: dose 1 mg/kg, route intravenous; settings: in vivo; summary of the method: as §2
[11] = Mean residence time in Sprague-Dawley rat at 1 mg/kg, sc after 24 hrs by LC-MS/MS analysis; type: ADME, organism-based; set-up: dose 1 mg/kg, route subcutaneous; settings: in vivo
Summary of the method: (§3)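 Single subcutaneous dose of 1 mg/kg in male Crl:CD(SD) rats, n = 3 per group. Blood was sampled from 5 min to 24 h (5, 10, 15, 30 min; 1, 2, 4, 8, 24 h). Plasma was deproteinized with formic acid/methanol and acetonitrile, and peptide levels were measured by LC-MS. Noncompartmental analysis per animal gave Cmax, Tmax, AUC0-24h, MRT and BA; values are mean ± SD (n = 3).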

KiSS-1 receptor [12] = molecular target: T2, KiSS-1 receptor; experiment: Agonist activity at human KISS1R transfected in CHO cells assessed as intracellular calcium flux after 24 hrs by functional FLIPR assay; type: cell-based
Summary of the method: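 CHO cells stably expressing human KISS1R were seeded at 15 000 cells/mL, cultured 24 h, then loaded with fluo-3 for 1 h at 37 °C in HBSS/HEPES (pH 7.4) with probenecid and FBS. Cells were washed in HBSS with 2.5 mM probenecid. Peptides came from 1 mM DMSO stocks diluted in buffer containing probenecid, 0.2% BSA and 0.1% CHAPS. Fluorescence was recorded on FLIPR for 3 min; peak counts over 0–180 s gave agonist activity.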

Rattus norvegicus [13] = experiment: Testosterone-suppressive activity in Crl:CD(SD) rat assessed as number of animal with plasma testosterone level below the limit of detection at 0.05 mol/hr, sc through osmotic pumps measured after 6 days by RIA; type: functional
Rattus norvegicus [14] = experiment: Testosterone-suppressive activity in Crl:CD(SD) rat assessed as number of animal with plasma testosterone level below the limit of detection […], sc through osmotic pumps measured after 6 days by RIA; type: functional
Canis familiaris = species on record: Canis familiaris; experiment: Toxicity in dog; type: organism-based, Canis lupus familiaris; settings: in vivo
[15] = Cmax in Sprague-Dawley rat at 1 mg/kg, sc after 24 hrs by LC-MS/MS analysis; type: ADME, organism-based; set-up: dose 1 mg/kg, route subcutaneous; settings: in vivo; summary of the method: as §3
Rattus norvegicus [16] = experiment: Testosterone-suppressive activity in Crl:CD(SD) rat assessed as number of animal with plasma testosterone level below the limit of detection at 0.03 mol/hr, sc through osmotic pumps measured after 6 days by RIA; type: functional
KiSS-1 receptor [17] = molecular target: T1, KiSS-1 receptor; experiment: Agonist activity at rat KISS1R transfected in CHO cells assessed as intracellular calcium flux after 24 hrs by functional FLIPR assay; type: cell-based
[18] = Stability of the compound in aqueous solution assessed as residual ratio at pH 5 up to 2 weeks by HPLC analysis relative to initial level; type: physicochemical; summary of the method: as §1
[19] = C5min in Sprague-Dawley rat at 1 mg/kg, iv after 5 mins by LC-MS/MS analysis; settings: in vivo, read-out: Cmin
Rattus norvegicus [20] = experiment: Stimulation of testosterone release in Crl:CD(SD) rat assessed as testosterone AUC (0 to 4 hrs) at 0.01 to 1 nmol/kg, sc single dose; type: functional, organism-based
[21] = Stability of the compound in aqueous solution assessed as residual ratio at pH 7 up to 1 week by HPLC analysis relative to initial level; type: physicochemical; summary of the method: as §1
[22] = Tmax in Sprague-Dawley rat at 1 mg/kg, sc after 24 hrs by LC-MS/MS analysis; type: ADME, organism-based; set-up: dose 1 mg/kg, route subcutaneous; settings: in vivo; summary of the method: as §3
[23] = Stability of the compound in aqueous solution assessed as residual ratio at pH 3 up to 2 weeks by HPLC analysis relative to initial level; type: physicochemical; summary of the method: as §1
[24] = Stability of the compound in aqueous solution assessed as residual ratio at pH 3 up to 1 week by HPLC analysis relative to initial level; type: physicochemical; summary of the method: as §1
[25] = AUC (0 to 24 hrs) in Sprague-Dawley rat at 1 mg/kg, sc after 24 hrs by LC-MS/MS analysis; type: ADME, organism-based; set-up: time < 24 hr, dose 1 mg/kg, route subcutaneous; settings: plasma; summary of the method: as §3
[26] = Volume of distribution at steady state in Sprague-Dawley rat at 1 mg/kg, iv after 24 hrs by LC-MS/MS analysis; type: ADME, organism-based; set-up: dose 1 mg/kg, route intravenous; settings: in vivo, read-out: Vdss; summary of the method: as §2
Rattus norvegicus [27] = experiment: Testosterone-suppressive activity in Crl:CD(SD) rat assessed as plasma testosterone level below the limit of detection at 10 to 100 pmol/hr, sc continuous administration through osmotic pumps measured up to 1 week by RIA; type: functional, organism-based
Summary of the method: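 Peptide in 50% DMSO was diluted in distilled water to 10, 30 or 100 μM pump solutions, giving 10–100 pmol/h by subcutaneous ALZET osmotic pump in male Crl:CD(SD) rats (n = 5). Vehicle served as control. Plasma testosterone was measured by RIA after 1 or 4 weeks, with values below 0.04 ng/mL set to 0.04. Results are mean ± SD of five rats, tested by one-tailed Shirley–Williams test versus vehicle.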

[28] = Stability of the compound in aqueous solution assessed as residual ratio at pH 7 up to 2 weeks by HPLC analysis relative to initial level; type: physicochemical; summary of the method: as §1
[29] = Bioavailability in Sprague-Dawley rat at 1 mg/kg, sc after 24 hrs by LC-MS/MS analysis; type: ADME, organism-based; settings: in vivo; summary of the method: as §3

**Q.** For `CNC(=N)NCCC[C@H](NC(=O)[C@H](CC(C)C)NC(=O)NNC(=O)[C@H](Cc1ccccc1)NC(=O)[C@@H](NC(=O)[C@H](CC(N)=O)NC(=O)[C@@H](Cc1c[nH]c2ccccc12)NC(=O)[C@@H](Cc1ccc(O)cc1)NC(C)=O)[C@@H](C)O)C(=O)N[C@@H](Cc1c[nH]c2ccccc12)C(N)=O` (Ac-[dY][dW]NTF[azaGly]L[Arg(Me)]W-NH2), which remaining at 168 h [1] is on record?
**A.** 95.9%

**Q.** And the “fold change (FC)” value (Rattus norvegicus [2])?
**A.** 100

**Q.** What about the clearance [3] of the same compound?
**A.** 13.7 mL/min/kg

**Q.** And the Ki (KiSS-1 receptor [4])?
**A.** 0.069 nM

**Q.** And the AUC(0-t) at 24 h [5]?
**A.** 1220 ng·h/mL

**Q.** And the remaining at 168 h [6]?
**A.** 55.6%

**Q.** What about the Activity (Rattus norvegicus [7]) of the same compound?
**A.** Non-toxic

**Q.** What about the Ki (KiSS-1 receptor [8]) of the same compound?
**A.** 0.036 nM

**Q.** What about the remaining at 336 h [9] of the same compound?
**A.** 28.8%

**Q.** What about the MRT [10] of the same compound?
**A.** 41.4 min

**Q.** And the MRT [11]?
**A.** 51.6 min

**Q.** And the EC50 (KiSS-1 receptor [12])?
**A.** 0.33 nM

**Q.** What about the Activity (Rattus norvegicus [13]) of the same compound?
**A.** 5%

**Q.** And the Activity (Rattus norvegicus [14])?
**A.** 0 animals

**Q.** What about the Activity (Canis familiaris) of the same compound?
**A.** Non-toxic

**Q.** And the Cmax [15]?
**A.** 100 ng/mL

**Q.** What about the Activity (Rattus norvegicus [16]) of the same compound?
**A.** 4%

**Q.** And the EC50 (KiSS-1 receptor [17])?
**A.** 1.3 nM

**Q.** What about the remaining at 336 h [18] of the same compound?
**A.** 93.6%

**Q.** What about the concentration at 5 min [19] of the same compound?
**A.** 2510 ng/mL

**Q.** And the Activity (Rattus norvegicus [20])?
**A.** Active

**Q.** And the remaining at 168 h [21]?
**A.** 79.7%

**Q.** What about the Tmax [22] of the same compound?
**A.** 11.4 min

**Q.** And the remaining at 336 h [23]?
**A.** 95.6%

**Q.** What about the remaining at 168 h [24] of the same compound?
**A.** 97.7%

**Q.** What about the AUC(0-t) at 24 h [25] of the same compound?
**A.** 115 ng·h/mL

**Q.** What about the Vd [26] of the same compound?
**A.** 0.562 L/kg

**Q.** What about the inhibition (Rattus norvegicus [27]) of the same compound?
**A.** Active

**Q.** What about the remaining at 336 h [28] of the same compound?
**A.** 66.4%

**Q.** What about the bioavailability [29] of the same compound?
**A.** 9.4%
